{"source": "ChEMBL document CHEMBL1165845", "about": "“Synthesis and biological evaluation of analogues of a novel inhibitor of beta-amyloid secretion” (J Med Chem, 2010)", "data": [{"tested_on": "H4", "experiment": "Induction of alpha-secretase-mediated reduction in amyloid beta secretion in human H4 cells expressing wild type betaAPP695 at 10 uM after 24 hrs […] relative to control", "format": "cell-based", "design": "scale not given: the % may be the effect or the level left", "conditions": "not given", "outline": "(§1)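 Serum-starved H4βAPP695wt cells are treated for 24 h with drug in DMSO (0.02% DMSO vehicle control). Total Aβ in conditioned medium is measured by sandwich ELISA with 6E10 capture and 4G8 detection, normalized to lysate protein by BCA. Cytotoxicity is read as total cell protein. Quadruplicate wells in 1-4 independent experiments give the % decrease versus vehicle.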", "units": {"Activity": "%"}, "values": [{"smiles": "O=C(NCCS(=O)(=O)Cc1ccc(F)cc1)c1c(F)cccc1Cl", "Activity": 39.2}, {"smiles": "O=C(NCCSCc1ccc(O)cc1)c1c(Cl)cccc1Cl", "Activity": 13.1}, {"smiles": "O=C(NCCSCc1cccc(Cl)c1)c1c(Br)cccc1Br", "Activity": 74.2}, {"smiles": "O=C(NCCSCc1cccc(F)c1)c1c(F)cccc1F", "Activity": -16.8}, {"smiles": "N/C(=N\\O)c1cccc(CSCCNC(=O)c2c(Cl)cccc2Cl)c1", "Activity": -1.5}, {"smiles": "COc1cc(CSCCNC(=O)c2c(Cl)cccc2Cl)cc(OC)c1", "Activity": 47.9}, {"smiles": "O=C(NCc1ccccc1)c1c(F)cccc1Cl", "Activity": 3.8}, {"smiles": "O=C(NCCSCc1cccc(NC(=O)C2CC2)c1)c1c(Cl)cccc1Cl", "Activity": -21.4}, {"smiles": "O=C(NCCSCc1cccc(Cl)c1)c1ccccc1", "Activity": 0.3}, {"smiles": "Cc1cccc(C)c1C(=O)NCCSCc1cccc(Cl)c1", "Activity": 29.5}, {"smiles": "Oc1c(Cl)cc(Cl)cc1/C=N/CCSCc1ccccc1Cl", "Activity": 5.3}, {"smiles": "O=Cc1cccc(CSCCNC(=O)c2c(Cl)cccc2Cl)c1", "Activity": 19.9}, {"smiles": "COCCCNC(=O)c1c(Cl)cccc1Cl", "Activity": 6.9}, {"smiles": "O=C(NCCSCc1cccc(Br)c1)c1c(Br)cccc1Br", "Activity": 78.6}, {"smiles": "CN(C)CCCNC(=O)c1c(Cl)cccc1Cl", "Activity": 15.8}, {"smiles": "COc1cccc(C[S+]([O-])CCNC(=O)c2c(Cl)cccc2Cl)c1", "note": "(stereo unspecified)", "Activity": -13.6}, {"smiles": "O=C(O)c1cccc(CSCCNC(=O)c2c(Cl)cccc2Cl)c1", "Activity": -11.4}, {"smiles": "O=C(Cc1c(Cl)cccc1Cl)NCCSCc1cccc(Cl)c1", "Activity": 6.7}, {"smiles": "O=C(NCCSCc1ccc(Cl)cc1)c1ccccc1Cl", "Activity": -12}, {"smiles": "O=C(NCCSCc1cccc(Br)c1)c1c(Cl)cccc1Cl", "Activity": 75}, {"smiles": "Nc1cccc(CSCCNC(=O)c2c(Cl)cccc2Cl)c1", "Activity": 0.1}, {"smiles": "CN(C)CCNC(=O)c1c(Cl)cccc1Cl", "Activity": 6.6}, {"smiles": "NC(=O)c1cccc(CSCCNC(=O)c2c(Cl)cccc2Cl)c1", "Activity": 6.2}, {"smiles": "O=C(NCCCCNC(=O)c1ccccc1Br)c1ccccc1Br", "Activity": 7.9}, {"smiles": "Clc1cccc(CSCCNCc2c(Cl)cccc2Cl)c1", "Activity": 45.2}, {"smiles": "COc1cccc(CSCCNC(=O)c2c(OC)cccc2OC)c1", "Activity": 6.2}, {"smiles": "O=C(NC1CC1)c1cccc(CSCCNC(=O)c2c(Cl)cccc2Cl)c1", "Activity": 1.9}, {"smiles": "COc1cccc(CSCCNC(=O)c2c([N+](=O)[O-])cccc2[N+](=O)[O-])c1", "Activity": -14.1}, {"smiles": "O=C(NCCSCc1ccc(Cl)cc1Cl)c1ccc(Cl)cc1Cl", "Activity": 39.8}, {"smiles": "CCOC(=O)c1cccc(CSCCNC(=O)c2c(Cl)cccc2Cl)c1", "Activity": 3}, {"smiles": "O=C(NCCSCc1cccc(C(F)(F)F)c1)c1c(Cl)cccc1Cl", "Activity": 73.9}, {"smiles": "O=C(NCCSCc1cc(O)cc(O)c1)c1c(Cl)cccc1Cl", "Activity": 3.1}, {"smiles": "O=C(NCCSCc1cccc(Cl)c1)c1ccc(F)cc1", "Activity": 6.4}, {"smiles": "O=C(NCCSCc1cccc(Cl)c1)c1c(C(F)(F)F)cccc1C(F)(F)F", "Activity": 6.2}]}, {"tested_on": "H4", "experiment": "Induction of alpha-secretase-mediated reduction in amyloid beta secretion in human H4 cells expressing wild type betaAPP695 at 30 uM after 24 hrs […] relative to control", "format": "cell-based", "design": "scale not given: the % may be the effect or the level left", "conditions": "not given", "outline": "as §1", "units": {"Activity": "%"}, "values": [{"smiles": "O=C(NCCSCc1ccc(O)cc1)c1c(Cl)cccc1Cl", "Activity": 56.7}, {"smiles": "O=C(NCCSCc1cccc(Cl)c1)c1c(Br)cccc1Br", "Activity": 83.4}, {"smiles": "O=C(NCCSCc1cccc(F)c1)c1c(F)cccc1F", "Activity": -15.5}, {"smiles": "N/C(=N\\O)c1cccc(CSCCNC(=O)c2c(Cl)cccc2Cl)c1", "Activity": 1.6}, {"smiles": "COc1cc(CSCCNC(=O)c2c(Cl)cccc2Cl)cc(OC)c1", "Activity": 80.4}, {"smiles": "O=C(NCCSCc1cccc(NC(=O)C2CC2)c1)c1c(Cl)cccc1Cl", "Activity": -2}, {"smiles": "O=C(NCCSCc1cccc(Cl)c1)c1ccccc1", "Activity": 10.7}, {"smiles": "Cc1cccc(C)c1C(=O)NCCSCc1cccc(Cl)c1", "Activity": 51.6}, {"smiles": "O=Cc1cccc(CSCCNC(=O)c2c(Cl)cccc2Cl)c1", "Activity": 36.4}, {"smiles": "O=C(NCCSCc1cccc(Br)c1)c1c(Br)cccc1Br", "Activity": 87.3}, {"smiles": "COc1cccc(C[S+]([O-])CCNC(=O)c2c(Cl)cccc2Cl)c1", "note": "(stereo unspecified)", "Activity": -15.8}, {"smiles": "O=C(O)c1cccc(CSCCNC(=O)c2c(Cl)cccc2Cl)c1", "Activity": -3.8}, {"smiles": "O=C(Cc1c(Cl)cccc1Cl)NCCSCc1cccc(Cl)c1", "Activity": 13.5}, {"smiles": "O=C(NCCSCc1cccc(Br)c1)c1c(Cl)cccc1Cl", "Activity": 90.1}, {"smiles": "Nc1cccc(CSCCNC(=O)c2c(Cl)cccc2Cl)c1", "Activity": 17}, {"smiles": "NC(=O)c1cccc(CSCCNC(=O)c2c(Cl)cccc2Cl)c1", "Activity": 32.3}, {"smiles": "Clc1cccc(CSCCNCc2c(Cl)cccc2Cl)c1", "Activity": 45.6}, {"smiles": "COc1cccc(CSCCNC(=O)c2c(OC)cccc2OC)c1", "Activity": -0.6}, {"smiles": "O=C(NC1CC1)c1cccc(CSCCNC(=O)c2c(Cl)cccc2Cl)c1", "Activity": 11}, {"smiles": "COc1cccc(CSCCNC(=O)c2c([N+](=O)[O-])cccc2[N+](=O)[O-])c1", "Activity": -2.8}, {"smiles": "CCOC(=O)c1cccc(CSCCNC(=O)c2c(Cl)cccc2Cl)c1", "Activity": 10.1}, {"smiles": "O=C(NCCSCc1cccc(C(F)(F)F)c1)c1c(Cl)cccc1Cl", "Activity": 93.4}, {"smiles": "O=C(NCCSCc1cc(O)cc(O)c1)c1c(Cl)cccc1Cl", "Activity": 17.2}, {"smiles": "O=C(NCCSCc1cccc(Cl)c1)c1c(C(F)(F)F)cccc1C(F)(F)F", "Activity": 13.5}]}, {"tested_on": "H4", "experiment": "Cytotoxicity against human H4 cells expressing wild type betaAPP695 assessed as decrease in cell protein at 10 uM after 24 hrs", "format": "cell-based", "design": "scale not given: the % may be the effect or the level left", "conditions": "h4, 24 h", "outline": "as §1", "units": {"Activity": "%"}, "values": [{"smiles": "N=C(NO)c1cccc(CSCCNC(=O)c2c(Cl)cccc2Cl)c1", "Activity": 9.2}, {"smiles": "O=C(NCCSCc1ccc(O)cc1)c1c(Cl)cccc1Cl", "Activity": 8.7}, {"smiles": "O=C(NCCSCc1cccc(Cl)c1)c1c(Br)cccc1Br", "Activity": 6.7}, {"smiles": "O=C(NCCSCc1cccc(F)c1)c1c(F)cccc1F", "Activity": 0.1}, {"smiles": "COc1cc(CSCCNC(=O)c2c(Cl)cccc2Cl)cc(OC)c1", "Activity": 2}, {"smiles": "O=C(NCCSCc1cccc(NC(=O)C2CC2)c1)c1c(Cl)cccc1Cl", "Activity": 3}, {"smiles": "O=C(NCCSCc1cccc(Cl)c1)c1ccccc1", "Activity": 2.4}, {"smiles": "Cc1cccc(C)c1C(=O)NCCSCc1cccc(Cl)c1", "Activity": 0.9}, {"smiles": "O=Cc1cccc(CSCCNC(=O)c2c(Cl)cccc2Cl)c1", "Activity": 1.5}, {"smiles": "O=C(NCCSCc1cccc(Br)c1)c1c(Br)cccc1Br", "Activity": 9.8}, {"smiles": "COc1cccc(C[S+]([O-])CCNC(=O)c2c(Cl)cccc2Cl)c1", "note": "(stereo unspecified)", "Activity": 1.6}, {"smiles": "O=C(O)c1cccc(CSCCNC(=O)c2c(Cl)cccc2Cl)c1", "Activity": 7.1}, {"smiles": "O=C(Cc1c(Cl)cccc1Cl)NCCSCc1cccc(Cl)c1", "Activity": -1.3}, {"smiles": "O=C(NCCSCc1cccc(Br)c1)c1c(Cl)cccc1Cl", "Activity": 12.3}, {"smiles": "Nc1cccc(CSCCNC(=O)c2c(Cl)cccc2Cl)c1", "Activity": 15.3}, {"smiles": "NC(=O)c1cccc(CSCCNC(=O)c2c(Cl)cccc2Cl)c1", "Activity": -2.8}, {"smiles": "Clc1cccc(CSCCNCc2c(Cl)cccc2Cl)c1", "Activity": -3.6}, {"smiles": "COc1cccc(CSCCNC(=O)c2c(OC)cccc2OC)c1", "Activity": 0.5}, {"smiles": "O=C(NC1CC1)c1cccc(CSCCNC(=O)c2c(Cl)cccc2Cl)c1", "Activity": 0}, {"smiles": "COc1cccc(CSCCNC(=O)c2c([N+](=O)[O-])cccc2[N+](=O)[O-])c1", "Activity": 3.7}, {"smiles": "CCOC(=O)c1cccc(CSCCNC(=O)c2c(Cl)cccc2Cl)c1", "Activity": 5.8}, {"smiles": "O=C(NCCSCc1cccc(C(F)(F)F)c1)c1c(Cl)cccc1Cl", "Activity": 19}, {"smiles": "O=C(NCCSCc1cc(O)cc(O)c1)c1c(Cl)cccc1Cl", "Activity": -0.4}, {"smiles": "O=C(NCCSCc1cccc(Cl)c1)c1c(C(F)(F)F)cccc1C(F)(F)F", "Activity": -4.2}]}, {"tested_on": "H4", "experiment": "Cytotoxicity against human H4 cells expressing wild type betaAPP695 assessed as decrease in cell protein at 30 uM after 24 hrs", "format": "cell-based", "design": "scale not given: the % may be the effect or the level left", "conditions": "h4, 24 h", "outline": "as §1", "units": {"Activity": "%"}, "values": [{"smiles": "N=C(NO)c1cccc(CSCCNC(=O)c2c(Cl)cccc2Cl)c1", "Activity": 5.9}, {"smiles": "O=C(NCCSCc1ccc(O)cc1)c1c(Cl)cccc1Cl", "Activity": 4.4}, {"smiles": "O=C(NCCSCc1cccc(Cl)c1)c1c(Br)cccc1Br", "Activity": 20.8}, {"smiles": "O=C(NCCSCc1cccc(F)c1)c1c(F)cccc1F", "Activity": 1.8}, {"smiles": "COc1cc(CSCCNC(=O)c2c(Cl)cccc2Cl)cc(OC)c1", "Activity": -8.7}, {"smiles": "O=C(NCCSCc1cccc(NC(=O)C2CC2)c1)c1c(Cl)cccc1Cl", "Activity": 3.2}, {"smiles": "O=C(NCCSCc1cccc(Cl)c1)c1ccccc1", "Activity": -4.5}, {"smiles": "Cc1cccc(C)c1C(=O)NCCSCc1cccc(Cl)c1", "Activity": -9.4}, {"smiles": "O=Cc1cccc(CSCCNC(=O)c2c(Cl)cccc2Cl)c1", "Activity": -2.1}, {"smiles": "O=C(NCCSCc1cccc(Br)c1)c1c(Br)cccc1Br", "Activity": 23.9}, {"smiles": "COc1cccc(C[S+]([O-])CCNC(=O)c2c(Cl)cccc2Cl)c1", "note": "(stereo unspecified)", "Activity": 9.2}, {"smiles": "O=C(O)c1cccc(CSCCNC(=O)c2c(Cl)cccc2Cl)c1", "Activity": 3.2}, {"smiles": "O=C(Cc1c(Cl)cccc1Cl)NCCSCc1cccc(Cl)c1", "Activity": -0.7}, {"smiles": "O=C(NCCSCc1cccc(Br)c1)c1c(Cl)cccc1Cl", "Activity": 38.6}, {"smiles": "Nc1cccc(CSCCNC(=O)c2c(Cl)cccc2Cl)c1", "Activity": 13.1}, {"smiles": "NC(=O)c1cccc(CSCCNC(=O)c2c(Cl)cccc2Cl)c1", "Activity": -8.6}, {"smiles": "Clc1cccc(CSCCNCc2c(Cl)cccc2Cl)c1", "Activity": 6.6}, {"smiles": "COc1cccc(CSCCNC(=O)c2c(OC)cccc2OC)c1", "Activity": 3.9}, {"smiles": "O=C(NC1CC1)c1cccc(CSCCNC(=O)c2c(Cl)cccc2Cl)c1", "Activity": -1}, {"smiles": "COc1cccc(CSCCNC(=O)c2c([N+](=O)[O-])cccc2[N+](=O)[O-])c1", "Activity": -3.8}, {"smiles": "CCOC(=O)c1cccc(CSCCNC(=O)c2c(Cl)cccc2Cl)c1", "Activity": 5.4}, {"smiles": "O=C(NCCSCc1cccc(C(F)(F)F)c1)c1c(Cl)cccc1Cl", "Activity": 47.8}, {"smiles": "O=C(NCCSCc1cc(O)cc(O)c1)c1c(Cl)cccc1Cl", "Activity": -0.7}, {"smiles": "O=C(NCCSCc1cccc(Cl)c1)c1c(C(F)(F)F)cccc1C(F)(F)F", "Activity": -0.4}]}]}
